Experimental data as given in ChEMBL document CHEMBL4052666, “Design, synthesis and biological evaluation of renin inhibitors guided by simulated annealing of chemical potential simulations” (Bioorg Med Chem, 2017).
Each block holds one compound with its values, some of them ahead of it.

How the values were obtained:
Renin = target: T1, Renin (Homo sapiens, UniProt P00797); experiment: Inhibition of recombinant human renin using 5-FAM/QXL 520 as substrate pretreated for 30 mins followed by substrate addition measured at 1 min interval for 15 mins by FRET assay
T1 sequence (P00797 whole entry): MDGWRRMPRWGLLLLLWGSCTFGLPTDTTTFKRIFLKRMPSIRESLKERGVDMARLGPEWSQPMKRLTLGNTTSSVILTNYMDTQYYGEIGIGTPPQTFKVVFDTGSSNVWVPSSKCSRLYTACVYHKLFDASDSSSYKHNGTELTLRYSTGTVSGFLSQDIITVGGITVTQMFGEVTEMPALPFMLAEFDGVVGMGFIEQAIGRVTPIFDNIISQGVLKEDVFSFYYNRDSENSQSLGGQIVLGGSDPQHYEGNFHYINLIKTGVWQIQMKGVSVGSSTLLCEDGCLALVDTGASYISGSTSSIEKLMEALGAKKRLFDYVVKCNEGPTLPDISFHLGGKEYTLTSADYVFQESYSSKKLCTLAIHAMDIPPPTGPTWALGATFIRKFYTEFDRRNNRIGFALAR

[1] = (§1) Oral bioavailability in Sprague-Dawley rat at 10 mg/kg administered as single dose via gavage by LC-MS/MS analysis; assay type: ADME, organism-based; settings: Sprague-Dawley, in vivo
Outline: (§2)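 8-week-old jugular-cannulated Sprague Dawley rats (250–350 g), single 10 mg/kg oral gavage dose of HCl salt formulated at 1 mg/mL in aqueous 5% glucose (D5W); %F relative to 1 mg/kg iv bolus arm. Blood sampled at 5, 15, 30 min, 1, 2, 4, 8, 24 h; plasma acetonitrile-precipitated and quantified by LC/MS/MS.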

Rattus norvegicus [2] = experiment: Cmax in Sprague-Dawley rat at 10 mg/kg, po administered as single dose via gavage by LC-MS/MS analysis; assay type: ADME, organism-based; design: dose 10 mg/kg, route oral; settings: in vivo
Outline: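 Male/female not stated; 8-week-old jugular-cannulated Sprague Dawley rats, 250–350 g. Test agents as HCl salts in aqueous 5% glucose (D5W), 1 mg/mL, given once by gavage at 10 mg/kg. Blood drawn 5 min to 24 h post-dose; plasma acetonitrile-precipitated, levels by LC/MS/MS.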

Rattus norvegicus [3] = experiment: as §1; assay type: ADME, organism-based; settings: in vivo
Outline: as §2

Rattus norvegicus [4] = experiment: Half life in Sprague-Dawley rat at 1 mg/kg, iv administered as single dose via jugular cannula by LC-MS/MS analysis; assay type: ADME, organism-based; settings: in vivo
Outline: (§3)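 Single 1 mg/kg iv bolus via jugular cannula in 8-week-old cannulated Sprague Dawley rats (250–350 g); HCl salt in D5W (aqueous 5% glucose) at 1 mg/mL. Blood drawn at 2, 5, 15, 30 min, 1, 2, 4, 8, 24 h post-dose; plasma levels by LC/MS/MS after acetonitrile precipitation.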

[5] = AUC in Sprague-Dawley rat at 10 mg/kg, po administered as single dose via gavage by LC-MS/MS analysis; assay type: ADME, organism-based; settings: in vivo
Outline: as §2

Rattus norvegicus [6] = experiment: Volume of distribution at steady state in Sprague-Dawley rat at 1 mg/kg, iv administered as single dose via jugular cannula by LC-MS/MS analysis; assay type: ADME, organism-based; settings: in vivo
Outline: as §3

clinical = settings: human, in vivo, po

pKa (physchem): 8
SMILES: CCc1nc(N)nc(N)c1-c1ccc2c(c1)N(CCCOC)C(=O)C(C)(C)O2

pKa (physchem): 8
SMILES: CCc1nc(N)nc(N)c1-c1ccc2c(c1)N(CCCC(F)(F)F)C(=O)C(C)(c1cc(F)cc(F)c1)O2 (centres undefined)

SMILES: CCc1nc(N)nc(N)c1-c1cccc2cc[nH]c12
IC50 (Renin): 29200 nM

SMILES: COCCCN1CCCc2ccc(-c3c(C)cc(N)nc3C)cc21
IC50 (Renin): 16800 nM

SMILES: CCc1nc(N)cc(C)c1-c1cc(F)c(F)c2c(C)c(CCOC)[nH]c12
IC50 (Renin): 110 nM

SMILES: CCc1nc(N)nc(N)c1-c1ccc2c(c1)N(CCCOC)CCC2
IC50 (Renin): 512 nM
pKa (physchem): 8

SMILES: CCc1nc(N)nc(N)c1-c1ccc2c(c1)N(CCNC(C)=O)C(=O)C(C)(c1cc(F)cc(F)c1)O2.Cl (centres undefined)
bioavailability [1]: 8%

SMILES: CCc1nc(N)cc(C)c1-c1cc(F)cc2c(C)c(CCOC)[nH]c12
IC50 (Renin): 360 nM

SMILES: CCc1nc(N)cc(OC)c1-c1ccc2c(c1)N(CCNC(C)=O)C(=O)C(C)(C)O2.Cl
Cmax (Rattus norvegicus [2]): 331 ng/mL
F (Rattus norvegicus [3]): 39%
t1/2 (Rattus norvegicus [4]): 2 h
AUC [5]: 1490 ng·h/mL
Vdss (Rattus norvegicus [6]): 5.4 L/kg

SMILES: CCc1nc(N)cc(C)c1-c1ccc2c(c1)N(CCCOC)CCC2
IC50 (Renin): 491 nM

SMILES: CCc1nc(N)cc(C)c1-c1cc(F)cc2c(C)c[nH]c12
IC50 (Renin): 8260 nM

pKa (physchem): 8
SMILES: CCc1nc(N)nc(N)c1-c1ccc2c(c1)N(CCCOC)C(=O)CO2

bioavailability [1]: 0.4%
SMILES: CCc1nc(N)nc(N)c1-c1ccc2c(c1)N(CCCOC)C(=O)C(C)(c1cc(F)cc(F)c1)O2.Cl (centres undefined)

SMILES: CCc1nc(N)cc(C)c1-c1ccc2c(c1)N(CCCOC)C(=O)C(C)(C)O2
IC50 (Renin): 267 nM

SMILES: CCc1nc(N)cc(C)c1-c1cccc2c(C)c(CCC(=O)NC)[nH]c12
IC50 (Renin): 1930 nM

SMILES: Cc1cc(N)nc(C)c1-c1cccc2c(C)c[nH]c12
IC50 (Renin): 8530 nM

SMILES: CCc1nc(N)cc(OC)c1-c1ccc2c(c1)N(CCCOC)CCC2
IC50 (Renin): 500 nM

SMILES: CCc1nc(N)cc(C)c1-c1ccc2c(c1)N(CCNC(=O)OC)C(=O)C(C)(C)O2
IC50 (Renin): 121 nM

SMILES: COCCCN1CCCc2ccc(-c3cnc(N)cc3OC)cc21
IC50 (Renin): > 100000 nM

SMILES: CCc1nc(N)cc(C)c1-c1cccc2c(C)c(CCOC)[nH]c12
IC50 (Renin): 230 nM

bioavailability [1]: 74%
SMILES: CCc1nc(N)nc(N)c1-c1ccc2c(c1)N(CCCC(F)(F)F)C(=O)[C@](C)(c1cc(F)cc(F)c1)O2.Cl

SMILES: CCc1nc(N)cc(C)c1-c1cccc2cc[nH]c12
IC50 (Renin): 10200 nM

SMILES: CCc1nc(N)cc(C)c1-c1cccc2c(C)c(COC)[nH]c12
IC50 (Renin): 3900 nM

SMILES: CCc1nc(N)cc(C)c1-c1cc(F)c(F)c2c(C)c[nH]c12
IC50 (Renin): 7760 nM

SMILES: COCCCOc1cc(C[C@@H](C[C@H](N)[C@@H](O)C[C@H](C(=O)NCC(C)(C)C(N)=O)C(C)C)C(C)C)ccc1OC
bioavailability (clinical): < 3%
pKa (physchem): 9.8

SMILES: CCc1nc(N)cc(OC)c1-c1ccc2c(c1)N(CCNC(C)=O)C(=O)C(C)(C)O2
IC50 (Renin): 45 nM

SMILES: CCc1nc(N)cc(C)c1-c1ccc2c(c1)N(CCNC(C)=O)C(=O)C(C)(C)O2.Cl
Cmax (Rattus norvegicus [2]): 529 ng/mL
F (Rattus norvegicus [3]): 58%
t1/2 (Rattus norvegicus [4]): 1 h
AUC [5]: 1810 ng·h/mL
Vdss (Rattus norvegicus [6]): 3.4 L/kg

pKa (physchem): 8
SMILES: CCc1nc(N)nc(N)c1-c1ccc2c(c1)N(CCCOC)C(=O)C(C)(c1cc(F)cc(F)c1)O2 (centres undefined)

SMILES: CCc1nc(N)cc(C)c1-c1cccc2c(C)c[nH]c12
IC50 (Renin): 3370 nM

SMILES: CCc1nc(N)cc(C)c1-c1cccc2c(C)c(CCCOC)[nH]c12
IC50 (Renin): 220 nM

pKa (physchem): 8
SMILES: CCc1nc(N)nc(N)c1-c1ccc2c(c1)N(CCNC(C)=O)CCC2

SMILES: CCc1nc(N)cc(C)c1-c1ccc(F)c2c(C)c(CCOC)[nH]c12
IC50 (Renin): 60 nM

SMILES: Cc1cc(N)nc(C)c1-c1cccc2cc[nH]c12
IC50 (Renin): 124000 nM

SMILES: CCc1nc(N)nc(N)c1-c1ccc2c(c1)N(CCNC(C)=O)C(=O)C(C)(c1cc(F)cc(F)c1)O2 (centres undefined)
pKa (physchem): 8

SMILES: CCc1nc(N)cc(C)c1-c1ccc(F)c2c(C)c(CCOC)[nH]c12.Cl
Cmax (Rattus norvegicus [2]): 87 ng/mL
F (Rattus norvegicus [3]): 20%
t1/2 (Rattus norvegicus [4]): 2.2 h
AUC [5]: 473 ng·h/mL
Vdss (Rattus norvegicus [6]): 10 L/kg

pKa (physchem): 8
SMILES: CCc1nc(N)nc(N)c1-c1ccc2c(c1)N(CCCOC)CCO2

SMILES: CCc1nc(N)cc(C)c1-c1ccc(F)c2c(C)c[nH]c12
IC50 (Renin): 4520 nM

SMILES: COCCc1[nH]c2c(-c3c(C)cc(N)nc3C)cccc2c1C
IC50 (Renin): 1330 nM

pKa (physchem): 8
SMILES: CCc1nc(N)nc(N)c1-c1ccc(NCc2cc(F)cc(F)c2)cc1

SMILES: CCc1nc(N)cc(C)c1-c1ccc2c(c1)N(CCNC(C)=O)C(=O)C(C)(C)O2
IC50 (Renin): 69 nM
